Data on 16 compounds can be found in ChEMBL document CHEMBL4699390, “Chromone and donepezil hybrids as new multipotent cholinesterase and monoamine oxidase inhibitors for the potential treatment of Alzheimer''s disease” (RSC Med Chem, 2020).

A short description of data set [1]: Selectivity index, ratio of IC50 for equine serum BuChE to IC50 for electric eel AChE by Ellman's method.
Data set [2] concerns the target Acetylcholinesterase (Electrophorus electricus, UniProt O42275). The data set is described as follows: Inhibition of electric eel AChE using acetylthiocholine iodide as substrate preincubated with enzyme for 6 mins followed by substrate addition and measured for 180 secs by Ellman's method.
The target in data set [3] is Cholinesterase (Equus caballus, UniProt P81908). Description: Inhibition of equine serum BuChE using butyrylthiocholine iodide as substrate preincubated with enzyme for 6 mins followed by substrate addition and measured for 180 secs by Ellman's method. A digest of the protocol: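 Ellman assay. Enzyme at 0.12 U/mL in 50 mM Tris-HCl pH 8.0 with 0.1% w/v BSA, plus 1.5 mM DTNB, preincubated with compound (0.001-100 μM, diluted from DMSO stock into Tris buffer with MgCl₂/NaCl) at 37 °C for 6 min. Then 15 mM butyrylthiocholine iodide was added, and absorbance at 405 nm was read at 0, 60, 120 and 180 s. IC50 from nonlinear regression of log concentration-response curves; at least three experiments in triplicate.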
(In general: In Ellman's method for cholinesterases, released thiocholine reacts with DTNB.)

Data set [4] addresses T1, Amine oxidase [flavin-containing] A (Homo sapiens, UniProt P21397).
T1 sequence (P21397 whole entry): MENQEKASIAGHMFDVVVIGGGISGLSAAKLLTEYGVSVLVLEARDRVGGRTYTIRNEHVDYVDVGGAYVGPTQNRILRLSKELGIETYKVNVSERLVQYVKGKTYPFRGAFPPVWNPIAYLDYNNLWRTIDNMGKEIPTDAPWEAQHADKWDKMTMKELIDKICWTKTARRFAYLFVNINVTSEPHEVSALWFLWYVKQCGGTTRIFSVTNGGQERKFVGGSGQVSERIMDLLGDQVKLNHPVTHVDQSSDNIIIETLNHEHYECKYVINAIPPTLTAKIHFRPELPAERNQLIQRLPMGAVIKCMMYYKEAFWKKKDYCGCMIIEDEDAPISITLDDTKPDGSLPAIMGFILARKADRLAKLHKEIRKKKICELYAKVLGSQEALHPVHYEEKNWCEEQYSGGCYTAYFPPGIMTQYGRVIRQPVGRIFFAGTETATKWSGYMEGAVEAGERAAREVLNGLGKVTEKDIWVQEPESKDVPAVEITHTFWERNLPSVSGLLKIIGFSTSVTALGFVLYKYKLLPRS
The data set is described as follows: Inhibition of recombinant human MAO- A using p-tyramine as substrate at 100 uM preincubated with enzyme for 15 mins followed incubation with substrate for 20 mins by Amplex red reagent based fluorescence based analysis relative to control. The conditions noted are these: time 35 min. A digest of the protocol:
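Human MAO-A (1.1 µg protein, activity set to oxidize 165 pmol p-tyramine/min) was preincubated with compound in 0.05 M potassium phosphate pH 7.4 at 37 °C for 15 min in the dark. The reaction was started with 2 mM p-tyramine, 2 U/mL HRP and 200 µM Amplex Red for 20 min at 37 °C. Fluorescence was read at ex 545/em 590 nm, and inhibition was calculated against the uninhibited control after background subtraction.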

Data set [5] addresses T2, Amine oxidase [flavin-containing] B (Homo sapiens, UniProt P27338).
T2 sequence (P27338 whole entry): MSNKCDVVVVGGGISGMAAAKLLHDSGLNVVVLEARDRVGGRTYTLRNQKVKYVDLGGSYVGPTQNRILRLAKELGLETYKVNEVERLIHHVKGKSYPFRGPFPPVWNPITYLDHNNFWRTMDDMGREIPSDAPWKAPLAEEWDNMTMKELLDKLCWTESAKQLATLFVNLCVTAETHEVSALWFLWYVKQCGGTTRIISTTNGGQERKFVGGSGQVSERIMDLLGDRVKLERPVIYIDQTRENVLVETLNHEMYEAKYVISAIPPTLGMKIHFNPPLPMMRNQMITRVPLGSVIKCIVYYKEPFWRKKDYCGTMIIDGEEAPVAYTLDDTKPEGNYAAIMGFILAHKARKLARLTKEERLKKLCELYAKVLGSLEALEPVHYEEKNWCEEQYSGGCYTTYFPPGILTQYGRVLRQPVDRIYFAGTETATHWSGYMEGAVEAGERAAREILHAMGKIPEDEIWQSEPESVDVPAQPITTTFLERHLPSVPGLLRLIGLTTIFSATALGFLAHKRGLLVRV

For data set [6], the species on record is Homo sapiens. Description: Selectivity for recombinant human MAO-B over recombinant human MAO-A.
Data set [7] has as its target Acetylcholinesterase (Electrophorus electricus) (UniProt O42275). The data set is described as follows: Mixed-type inhibition of electric eel AChE using varying concentration of acetylthiocholine iodide as substrate at 0.185 to 0.74 uM by Lineweaver-burk plot analysis. The conditions noted are these: dose microM 0.185-0.74.
A short description of data set [8]: in vitro. To be noted: PAMPA. (In general: The PAMPA barrier holds no transporters, so it reflects passive diffusion.)
Data set [9] addresses T2, Amine oxidase [flavin-containing] B. Description: Competitive inhibition of recombinant human MAO-B using varying concentration of p-tyramine as substrate at 0.13 to 0.54 uM by Lineweaver-burk plot analysis. The conditions noted are these: dose 0.13-0.54 µM. A digest of the protocol:
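Preincubation-free kinetic run with human MAO-B: initial oxidation rates of p-tyramine measured at six substrate concentrations without inhibitor and with three inhibitor concentrations (0.54, 0.27, 0.13 μM). Activity was read by the Amplex Red/horseradish peroxidase fluorescence method. Plots were fitted by weighted least-squares analysis, assuming the variance of v is a constant percentage of v.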

The target of data set [10] is Cholinesterase (Equus caballus) (UniProt P81908). The data set is described as follows: Competitive inhibition of equine serum BuChE […] using varying concentrations of butyrylthiocholine iodide as substrate at 2.6 to 10.5 uM by Lineweaver-burk plot analysis. To be noted: dose microM 2.6-10.5.
Data set [11] deals with PC-12. Description: Cytotoxicity against rat PC12 cells assessed as cell viability at 1 to 50 uM measured after 24 hrs by MTT assay. The data set is classed as cell-based. To be noted: pc-12, 24 h, dose 1-50 µM. A digest of the protocol:
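PC12 cells were grown at 37 °C, 5% CO₂ in DMEM with 10% bovine calf serum and penicillin/streptomycin, then seeded at 10,000 cells/well. At the required confluence they were switched to serum-free medium with compound for 24 h. Viability was read by MTT (4 h at 37 °C), with formazan dissolved in DMSO.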

In data set [12] the target is T1, Amine oxidase [flavin-containing] A. Description: Inhibition of recombinant human MAO- A using p-tyramine as substrate preincubated with enzyme for 15 mins followed incubation with substrate for 20 mins by Amplex red reagent based fluorescence based analysis.

The structures appear in SMILES notation. pIC50: −log10 of the molar value. Activity calls are given as the source filed them. The calls are words filed in the database; no cut-off is given here.

Sequence of Cholinesterase (P81908 whole entry): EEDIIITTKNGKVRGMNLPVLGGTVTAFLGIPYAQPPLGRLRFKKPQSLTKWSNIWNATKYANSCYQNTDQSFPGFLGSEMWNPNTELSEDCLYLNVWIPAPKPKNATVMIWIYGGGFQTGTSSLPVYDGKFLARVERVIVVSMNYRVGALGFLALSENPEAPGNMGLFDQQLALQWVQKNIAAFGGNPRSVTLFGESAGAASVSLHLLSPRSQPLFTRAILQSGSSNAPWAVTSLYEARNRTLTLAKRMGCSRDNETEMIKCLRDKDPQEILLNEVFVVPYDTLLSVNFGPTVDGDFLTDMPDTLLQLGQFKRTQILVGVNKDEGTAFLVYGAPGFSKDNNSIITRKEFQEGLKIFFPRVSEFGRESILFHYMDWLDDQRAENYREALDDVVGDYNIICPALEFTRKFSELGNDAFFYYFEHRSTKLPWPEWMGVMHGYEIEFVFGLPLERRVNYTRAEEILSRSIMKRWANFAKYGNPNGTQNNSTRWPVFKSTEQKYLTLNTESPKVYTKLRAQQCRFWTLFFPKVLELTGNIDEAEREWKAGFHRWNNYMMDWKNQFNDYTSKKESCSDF
Sequence of Acetylcholinesterase (O42275 whole entry): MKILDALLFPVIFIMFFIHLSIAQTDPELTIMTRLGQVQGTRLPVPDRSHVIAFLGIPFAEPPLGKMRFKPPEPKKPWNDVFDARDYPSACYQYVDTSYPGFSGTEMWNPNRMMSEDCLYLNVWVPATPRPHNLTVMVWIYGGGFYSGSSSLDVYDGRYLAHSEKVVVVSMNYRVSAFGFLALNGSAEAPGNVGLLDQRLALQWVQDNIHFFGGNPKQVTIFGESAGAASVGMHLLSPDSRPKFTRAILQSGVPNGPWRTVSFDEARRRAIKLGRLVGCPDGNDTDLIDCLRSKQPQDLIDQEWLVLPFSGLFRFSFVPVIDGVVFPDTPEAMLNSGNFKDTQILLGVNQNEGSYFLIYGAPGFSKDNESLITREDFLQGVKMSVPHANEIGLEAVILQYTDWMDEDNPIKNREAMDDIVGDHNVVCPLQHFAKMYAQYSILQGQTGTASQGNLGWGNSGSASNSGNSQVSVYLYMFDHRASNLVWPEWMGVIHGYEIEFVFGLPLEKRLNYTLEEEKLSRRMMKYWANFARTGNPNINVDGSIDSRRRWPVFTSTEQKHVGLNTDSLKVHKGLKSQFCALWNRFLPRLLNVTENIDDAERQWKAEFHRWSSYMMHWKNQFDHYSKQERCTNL
Sequence of Cholinesterase (Equus caballus) (P81908 whole entry): as the sequence (P81908 whole entry) above
Sequence of Acetylcholinesterase (Electrophorus electricus) (O42275 24-633 limits assumed): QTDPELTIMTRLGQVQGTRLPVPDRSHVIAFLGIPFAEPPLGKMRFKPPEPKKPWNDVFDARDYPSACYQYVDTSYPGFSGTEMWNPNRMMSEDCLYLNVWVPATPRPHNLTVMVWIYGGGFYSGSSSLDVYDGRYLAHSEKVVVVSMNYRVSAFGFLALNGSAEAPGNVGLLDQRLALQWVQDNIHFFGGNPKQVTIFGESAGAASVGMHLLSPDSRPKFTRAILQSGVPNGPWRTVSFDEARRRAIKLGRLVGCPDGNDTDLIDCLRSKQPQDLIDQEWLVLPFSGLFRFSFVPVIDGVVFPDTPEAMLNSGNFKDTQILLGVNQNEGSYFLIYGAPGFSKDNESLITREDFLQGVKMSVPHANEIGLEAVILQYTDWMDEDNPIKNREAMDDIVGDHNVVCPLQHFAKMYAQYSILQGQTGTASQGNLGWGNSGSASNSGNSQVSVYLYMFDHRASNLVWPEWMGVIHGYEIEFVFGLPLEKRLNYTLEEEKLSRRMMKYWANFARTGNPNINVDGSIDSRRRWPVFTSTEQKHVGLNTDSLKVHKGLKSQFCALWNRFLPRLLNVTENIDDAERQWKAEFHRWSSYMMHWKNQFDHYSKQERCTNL

With `COc1ccc2c(=O)c(C(=O)NCCC3CCN(Cc4ccccc4)CC3)coc2c1`, in data set [1], the Ratio IC50 worked out at 3.7. Moreover, the pIC50 – broadly, the negative decadic logarithm of the IC50, by convention in mol/L – in data set [2] is 6.84; in [3], 6.28; in data set [5] it was 4.51. Also, in data set [4], the inhibition (in general, how much of the control response was suppressed) at 100 µM turned out to be 32.4%. Moreover, in data set [6], the Selectivity ratio was greater than 3.2.
On to `O=C(NC1CCN(Cc2ccccc2)CC1)c1cc(=O)c2ccccc2o1`, for which the Ratio IC50 in [1] is 7.6. Besides, the pIC50 in [2] is 5.24; in [3], 4.56; in data set [5] it was 4.48. The inhibition at 100 µM in data set [4] turned out to be 29.7%. The Selectivity ratio in [6] was greater than 3.1.
As to `O=C(NCCC1CCN(Cc2ccccc2)CC1)c1coc2ccc(OCc3ccccc3)cc2c1=O`, the inhibition entry in data set [7] and in data set [10] was “Active” throughout. For the same compound, the Ratio IC50 in [1] is 14.2. Besides, in data set [8], the apparent permeability (Papp) (usually a coefficient for how fast a substance crosses the barrier) at 16 h amounted to 5.4 ×10⁻⁶ cm/s. Besides, the “inhibition (INH)” value in [9] was “Active”. The pIC50 is 6.43 in [2], 5.28 in data set [3], 6.57 in data set [5] and 4.17 in data set [12]. The Activity result in [11] was “Non-Toxic”. Also, the Selectivity ratio in data set [6] is 247.
For `O=C(NC1CCN(Cc2ccccc2)CC1)c1coc2ccccc2c1=O`, in data set [1], the Ratio IC50 was found to be 6.3. The compound also yielded a Papp at 16 h in data set [8] of 15.6 ×10⁻⁶ cm/s. The pIC50 in data set [2] was 5.53; in [3] it was 4.73; in data set [5], 4.75. Besides, the inhibition at 100 µM in [4] is 63.8%. Moreover, the Selectivity ratio in data set [6] is less than 5.6.
`O=C(NC1CCN(Cc2ccccc2)CC1)c1coc2ccc(Br)cc2c1=O`: the Ratio IC50 in data set [1] was 6.1. The values for the negative-log IC50 (pIC50) in data set [2], in data set [3] and in [5] were 5.80, 5.02 and 4.64, respectively. The inhibition at 100 µM in data set [4] was found to be 35.5%. Besides, in data set [6], the Selectivity ratio is greater than 4.4.
As for `Cc1ccc2occ(C(=O)NCCC3CCN(Cc4ccccc4)CC3)c(=O)c2c1`, the Ratio IC50 in [1] was 8.3. Besides, the pIC50 in data set [2] is 6.96; in data set [3] it was 6.04; in data set [5], 4.28. Further, in [4], the inhibition at 100 µM is 30.6%. For the same compound, the Selectivity ratio in [6] is greater than 1.9.
For the compound `O=C(NCCC1CCN(Cc2ccccc2)CC1)c1coc2cc(Br)ccc2c1=O`, in [1], the Ratio IC50 turned out to be 11.9. The pIC50 in data set [2] was 6.81; in data set [3], 5.91; in data set [5] it was 4.53. The inhibition at 100 µM in data set [4] was 30.3%. In addition, the Selectivity ratio in [6] is greater than 3.4.
Turning to `Cc1ccc2occ(C(=O)NC3CCN(Cc4ccccc4)CC3)c(=O)c2c1`, the Ratio IC50 in data set [1] is 8.8. For the same compound, the figures for the pIC50 in data set [2], in data set [3] and in data set [5] were 5.76, 4.82 and 4.71, respectively. The inhibition at 100 µM in data set [4] was 48.1%. Also, the Selectivity ratio in data set [6] was greater than 5.1.
As for `O=C(NC1CCN(Cc2ccccc2)CC1)c1coc2ccc(OCc3ccccc3)cc2c1=O`, the Ratio IC50 in data set [1] came to 6.7. Also, the Papp at 16 h in data set [8] was 4.6 ×10⁻⁶ cm/s. Moreover, the pIC50 was 5.73 in data set [2], 4.91 in data set [3], 7.46 in data set [5] and 4.94 in [12]. Besides, the Activity result in data set [11] is “Non-Toxic”. Also, the Selectivity ratio in data set [6] turned out to be 211.
Regarding `O=C(NCCC1CCN(Cc2ccccc2)CC1)c1coc2ccc(Br)cc2c1=O`, the Ratio IC50 in data set [1] is 11.3. For the same compound, the figures for the pIC50 in [2], in data set [3] and in data set [5] were 6.98, 5.93 and 4.58, respectively. Further, the inhibition at 100 µM in data set [4] turned out to be 48.2%. In addition, the Selectivity ratio in [6] was greater than 3.8.
`O=C(NCCC1CCN(Cc2ccccc2)CC1)c1cc(=O)c2ccccc2o1`: in [1], the Ratio IC50 was 4.9. Besides, the pIC50 is 6.51 in data set [2], 5.81 in [3] and 4.70 in data set [5]. In data set [4], the inhibition at 100 µM is 29.5%. Further, the Selectivity ratio in [6] is greater than 4.9.
For `COc1ccc2c(=O)c(C(=O)NC3CCN(Cc4ccccc4)CC3)coc2c1`, in data set [1], the Ratio IC50 was 6.2. Besides, the pIC50 is 5.80 in data set [2], 5.01 in data set [3] and 4.54 in data set [5]. The inhibition at 100 µM in [4] amounted to 37.4%. For the same compound, the Selectivity ratio in data set [6] was greater than 3.5.
Take `O=C(NCCC1CCN(Cc2ccccc2)CC1)c1coc2ccccc2c1=O`: the Ratio IC50 in data set [1] turned out to be 8.7. For the same compound, the values for the pIC50 in [2], in data set [3] and in data set [5] were 7.16, 6.22 and 4.45, respectively. Moreover, the inhibition at 100 µM in data set [4] was determined as 68.6%. Also, the Selectivity ratio in data set [6] is less than 2.8.
In the case of `O=C(NC1CCN(Cc2ccccc2)CC1)c1coc2cc(Br)ccc2c1=O`, the Ratio IC50 in [1] is 1.2. For the same compound, the values for the pIC50 in data set [2], in [3] and in data set [5] were 5.03, 4.74 and 4.70, respectively. Also, the inhibition at 100 µM in data set [4] stood at 31.6%. For the same compound, in data set [6], the Selectivity ratio was greater than 5.1.
As for `COc1ccc2occ(C(=O)NCCC3CCN(Cc4ccccc4)CC3)c(=O)c2c1`, the Ratio IC50 in data set [1] was 13.7. This compound came in with a Papp at 16 h in [8] of 16.7 ×10⁻⁶ cm/s. The negative-log IC50 (pIC50) was 7.48 in data set [2], 6.35 in data set [3] and 4.95 in data set [5]. Moreover, the Activity entry in [11] is recorded as “Non-Toxic”. Also, the inhibition at 100 µM in data set [4] stood at 72.4%. For the same compound, the Selectivity ratio in data set [6] is less than 8.9.
As to `COc1ccc2occ(C(=O)NC3CCN(Cc4ccccc4)CC3)c(=O)c2c1`, in data set [1], the Ratio IC50 was determined as 2.4. Also, the pIC50 is 4.99 in data set [2], 4.61 in [3] and 4.33 in data set [5]. For the same compound, the inhibition at 100 µM in data set [4] is 7.5%. Moreover, in data set [6], the Selectivity ratio is greater than 2.1.
